Source: PMC11040699 (JACS Au, 2024)
“Also recorded” adds a separate entry of the source. One block for each molecule: values may come before it. Residues, ends and D or L forms follow the SMILES beside them. No end group written: not given here. *: point of attachment. Acetyl(9-fluorenyl) = O=C(CC1c2ccccc2-c2ccccc21)*

Legend:
[1] = molecular target: T1, recombinant mouse α-Klotho (mKlotho) (Mus musculus, UniProt O35082); test: Competition binding assay with BLI against immobilized Pep-10-Biotin, mKlotho
T1 sequence (O35082 35-960): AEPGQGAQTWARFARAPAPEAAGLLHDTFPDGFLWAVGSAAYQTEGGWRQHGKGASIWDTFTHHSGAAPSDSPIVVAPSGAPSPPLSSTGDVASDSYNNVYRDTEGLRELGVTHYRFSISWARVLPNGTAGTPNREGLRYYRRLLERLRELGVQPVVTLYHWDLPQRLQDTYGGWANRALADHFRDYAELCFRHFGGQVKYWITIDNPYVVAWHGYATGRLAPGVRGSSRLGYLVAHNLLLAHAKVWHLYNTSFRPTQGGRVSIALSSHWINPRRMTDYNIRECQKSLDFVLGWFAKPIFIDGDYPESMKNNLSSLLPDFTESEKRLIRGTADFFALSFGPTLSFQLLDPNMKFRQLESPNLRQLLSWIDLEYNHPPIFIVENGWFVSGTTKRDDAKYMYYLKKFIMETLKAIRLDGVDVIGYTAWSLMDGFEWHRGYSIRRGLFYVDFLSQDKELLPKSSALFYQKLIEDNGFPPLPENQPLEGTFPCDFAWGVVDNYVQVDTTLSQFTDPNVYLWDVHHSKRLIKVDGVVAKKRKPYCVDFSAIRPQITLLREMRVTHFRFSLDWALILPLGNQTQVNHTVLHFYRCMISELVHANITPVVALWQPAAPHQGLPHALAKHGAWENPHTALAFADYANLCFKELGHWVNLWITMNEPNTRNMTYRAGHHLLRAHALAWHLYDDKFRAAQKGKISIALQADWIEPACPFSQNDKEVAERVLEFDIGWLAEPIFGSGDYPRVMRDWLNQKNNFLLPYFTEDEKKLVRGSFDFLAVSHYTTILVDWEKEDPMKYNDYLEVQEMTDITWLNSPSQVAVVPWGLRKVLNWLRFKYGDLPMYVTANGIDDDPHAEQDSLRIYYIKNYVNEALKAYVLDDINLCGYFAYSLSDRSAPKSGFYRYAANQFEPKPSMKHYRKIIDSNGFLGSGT

[2] = system: endogenous hKlotho in HK-2 cell lysate; test: Pull-down assay from HK-2 cell lysate; assay type: binding, human; conditions: for selectivity of pull-down by silver stain, HK-2 cell lysate: silver stain of eluents
In short: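 HK-2 cells (Keratinocyte SFM with bovine pituitary extract and EGF; 37 °C, 5% CO2) were scraped and lysed in RIPA with protease inhibitors; 20% kept as input. 200 μg lysate: unlabelled competitor preincubated 15 min, then biotinylated probe 30 min RT. Streptavidin magnetic beads 20 min, PBS washes, 8 M urea elution 30 min. SDS-PAGE, then silver stain or KM2076 western (1:1000, 4 °C overnight; HRP anti-rat; chemiluminescence). Bands quantified by densitometry.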

[3] = molecular target: recombinant mouse α-Klotho (mouse) (UniProt O35082); test: BLI
Target sequence in this assay (O35082 35-1014): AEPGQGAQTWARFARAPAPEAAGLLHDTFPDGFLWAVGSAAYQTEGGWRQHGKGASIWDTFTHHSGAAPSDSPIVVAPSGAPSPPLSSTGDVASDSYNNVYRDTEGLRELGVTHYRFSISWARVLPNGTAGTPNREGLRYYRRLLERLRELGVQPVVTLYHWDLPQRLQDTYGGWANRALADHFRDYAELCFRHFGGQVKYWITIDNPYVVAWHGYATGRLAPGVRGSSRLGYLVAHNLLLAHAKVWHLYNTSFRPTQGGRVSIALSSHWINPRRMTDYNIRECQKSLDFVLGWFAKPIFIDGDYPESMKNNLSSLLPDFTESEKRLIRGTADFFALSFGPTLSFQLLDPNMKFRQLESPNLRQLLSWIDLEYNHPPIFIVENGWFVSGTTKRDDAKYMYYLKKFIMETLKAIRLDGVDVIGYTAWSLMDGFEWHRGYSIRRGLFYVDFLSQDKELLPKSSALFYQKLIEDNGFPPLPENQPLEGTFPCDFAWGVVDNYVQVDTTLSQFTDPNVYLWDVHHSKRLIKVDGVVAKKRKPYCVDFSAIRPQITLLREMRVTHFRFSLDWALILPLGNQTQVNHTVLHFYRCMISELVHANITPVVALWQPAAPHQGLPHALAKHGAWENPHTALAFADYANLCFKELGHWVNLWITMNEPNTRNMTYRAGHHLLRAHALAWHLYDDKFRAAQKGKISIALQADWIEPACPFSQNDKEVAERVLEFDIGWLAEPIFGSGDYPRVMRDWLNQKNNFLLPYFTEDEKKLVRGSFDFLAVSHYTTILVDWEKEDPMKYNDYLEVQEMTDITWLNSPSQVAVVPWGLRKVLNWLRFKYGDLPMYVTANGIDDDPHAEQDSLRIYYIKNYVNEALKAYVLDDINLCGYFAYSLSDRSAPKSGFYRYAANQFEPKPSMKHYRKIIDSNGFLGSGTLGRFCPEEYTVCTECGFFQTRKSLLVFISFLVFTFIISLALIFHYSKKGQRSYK

[4] = molecular target: recombinant human α-Klotho (human) (UniProt Q9UEF7); test: BLI
[5] = molecular target: recombinant mouse α-Klotho (mouse) (UniProt O35082); test: affinity selection-mass spectrometry

recombinant human α-Klotho (human), sequence (Q9UEF7 34-1012): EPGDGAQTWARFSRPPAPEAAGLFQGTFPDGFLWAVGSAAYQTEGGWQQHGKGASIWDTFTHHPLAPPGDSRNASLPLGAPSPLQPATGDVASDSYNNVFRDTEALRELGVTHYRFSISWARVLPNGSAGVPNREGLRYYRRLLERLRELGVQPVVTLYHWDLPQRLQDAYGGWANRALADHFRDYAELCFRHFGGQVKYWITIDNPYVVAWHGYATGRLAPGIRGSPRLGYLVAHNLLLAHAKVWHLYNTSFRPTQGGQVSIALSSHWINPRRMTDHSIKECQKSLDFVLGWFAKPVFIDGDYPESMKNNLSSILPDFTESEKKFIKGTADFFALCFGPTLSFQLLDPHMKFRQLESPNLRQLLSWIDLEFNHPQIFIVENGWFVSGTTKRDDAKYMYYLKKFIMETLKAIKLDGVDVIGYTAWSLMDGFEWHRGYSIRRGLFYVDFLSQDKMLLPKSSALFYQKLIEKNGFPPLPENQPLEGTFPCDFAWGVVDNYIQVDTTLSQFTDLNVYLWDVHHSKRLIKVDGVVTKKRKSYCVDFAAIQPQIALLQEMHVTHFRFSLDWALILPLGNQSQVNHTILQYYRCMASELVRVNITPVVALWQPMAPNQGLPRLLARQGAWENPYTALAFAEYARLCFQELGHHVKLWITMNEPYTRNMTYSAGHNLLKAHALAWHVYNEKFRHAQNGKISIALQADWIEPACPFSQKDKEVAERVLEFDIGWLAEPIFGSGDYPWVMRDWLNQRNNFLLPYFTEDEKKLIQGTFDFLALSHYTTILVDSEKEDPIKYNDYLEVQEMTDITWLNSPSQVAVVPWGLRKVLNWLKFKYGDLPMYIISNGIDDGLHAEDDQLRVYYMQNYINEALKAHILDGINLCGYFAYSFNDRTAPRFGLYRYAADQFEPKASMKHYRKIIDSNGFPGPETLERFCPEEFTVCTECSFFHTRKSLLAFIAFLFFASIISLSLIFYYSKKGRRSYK

Molecule: CSCC[C@H](NC(=O)[C@H](CCCNC(=N)N)NC(=O)[C@H](C)NC(=O)[C@H](CCCNC(=N)N)NC(=O)[C@@H]1CCCN1C(=O)[C@H](CCCNC(=N)N)NC(=O)[C@@H](NC(=O)[C@@H](NC(=O)CNC(=O)[C@H](CC(C)C)NC(=O)[C@@H]1CCCN1C(=O)[C@H](CC(=O)O)NC(=O)[C@H](CO)NC(=O)[C@H](C)NC(=O)[C@H](CCSC)NC(=O)[C@@H]1CCCN1C(=O)CC1c2ccccc2-c2ccccc21)C(C)C)C(C)C)C(N)=O [K1] ({Acetyl(9-fluorenyl)}-PMASDPLGVVRPRARM-NH2)
fold change of competition KD relative to Pep-10 [1]: 89 fold

Molecule: Biotin-PEG4-PMASDPLGVVRPRAM [Pep-10-Biotin]
selectivity of pull-down by silver stain, HK-2 cell lysate ([2]; 50 nM of biotinylated peptides): not enriched
selectivity of pull-down by silver stain, HK-2 cell lysate ([2]; legend of Figure 4D, 200 nM printed, n = 2): not able to enrich Klotho
Klotho enrichment in pulled-down fraction, HK-2 cell lysate ([2]; western blot, probe at 2 μM, n = 2): minor enrichment; also recorded: moderately enriched

Kd [3]: 66 nM
Molecule: fluorenyl-PMASDPLGVVRPRARM [K1]

Kd [3]: 19 nM
Molecule: fluorenyl-ASDPLGVVRGRA [K12]

Kd [4]: 151 nM
B1: fibroblast growth factor 23 (ligand)
chain: YPNASPLLGSSWGGLIHLYTATARNSYHLQIHKNGHVDGAPHQTIYSALMIRSEDAGFVVITGVMSRRYLCMDFRGNIFGSHYFDPENCRFQHQTLENGYDVYHSPQYHFLVSLGRAKRAFLPGMNPPPYSQFLSRRNEIPLIHFNTPIPRRHTRSAEDDSERDPLNVLKPRARMTPAPASCSQELPSAEDNSPMASDPLGVVRGGRVNTHAGGTGPEGCRPFAKFI

recovery yield [5]: 0.5%
Kd [3]: 139 nM
Molecule: fluorenyl-ASDPLGVVRPRA [K4]

Kd [3]: 9 nM
Molecule: fluorenyl-ASDPLGVVRGRAR (not fully specified (C-terminus)) [K17]

Kd [3]: 5900 nM
Molecule: PMASDPLGVVRPRARM [Pep-10]

Kd [3]: 15 nM
Molecule: fluorenyl-PMASDPLGVVRARARM [K1 P12A]
